{"data": "Published values gathered from unrelated publications", "note": "Lines come from different studies, so protocols differ."}
{"Structure (SMILES)": "O=C(NCc1ccc(O)cc1)c1cn(Cc2ccc(F)cc2)c2ccc(Oc3ccccc3)cc2c1=O", "cell line": "MCF7", "assay": "cell growth or viability, MTT", "setting": "48 h", "IC50 [µM]": 78.5}
{"Structure (SMILES)": "O=C1CCP(=[Se])(c2ccccc2)CC1", "cell line": "SW-620", "assay": "cell growth or viability, MTT", "setting": "72 h", "IC50 [µM]": "> 100"}
{"Structure (SMILES)": "Cc1sc2c(c1C)C(c1ccc(Cl)cc1)=N[C@@H](CC(N)=O)c1nnc(C)n1-2", "cell line": "MP46", "assay": "cell growth or viability, ATP luminescence", "setting": "72 h", "IC50 [µM]": 0.109}
{"Structure (SMILES)": "N.N.[Cl][Pt][Cl]", "cell line": "SW-620", "assay": "cell growth or viability, MTT", "setting": "72 h", "IC50 [µM]": 6.7}
{"Structure (SMILES)": "COc1ccc2c(c1OC)CN1CCc3cc4c(cc3[C@@H]1C2)OCO4", "cell line": "HepaRG", "assay": "reactive oxygen species, inhibitor", "setting": "16 h", "IC50 [µM]": 2.69}
{"Structure (SMILES)": "N.N.[Cl][Pt][Cl]", "cell line": "MCF7", "assay": "cell growth or viability, MTT", "setting": "48 h", "IC50 [µM]": 2}
{"Structure (SMILES)": "CC[C@@]1(O)C(=O)OCc2c1cc1n(c2=O)Cc2cc3ccccc3nc2-1", "cell line": "MP46", "assay": "cell growth or viability, ATP luminescence", "setting": "72 h", "IC50 [µM]": 0.21}
{"Structure (SMILES)": "O=C(NCc1ccccc1)c1cn(Cc2ccc(C(F)(F)F)cc2)c2ccc(Oc3ccccc3)cc2c1=O", "cell line": "MCF7", "assay": "cell growth or viability, MTT", "IC50 [µM]": "< 12"}
{"Structure (SMILES)": "CC[C@H](C)[C@H](NC(=O)[C@H](CCCCN)NC(=O)[C@H](CCCCN)NC(=O)[C@H](CC(C)C)NC(=O)[C@H](CCCCN)NC(=O)[C@H](CCCCN)NC(=O)[C@H](Cc1ccccc1)NC(=O)[C@H](Cc1ccccc1)NC(=O)[C@H](CCCNC(=N)N)NC(=O)[C@H](CCCNC(=N)N)NC(=O)[C@@H](NC(=O)[C@H](CCCCN)NC(=O)[C@H](CCCNC(=N)N)NC(=O)[C@@H](NC(=O)[C@@H](N)Cc1ccc(O)cc1)[C@@H](C)CC)[C@@H](C)CC)C(=O)N[C@@H](CC(C)C)C(=O)N[C@@H](CCCCN)C(=O)N[C@@H](CCCCN)C(N)=O", "cell line": "THP-1", "assay": "cell growth or viability, resazurin", "IC50 [µM]": 5.2}
{"Structure (SMILES)": "CC(C)[C@H](NC(=O)[C@H](Cc1c[nH]c2ccccc12)NC(=O)[C@H](Cc1c[nH]cn1)NC(=O)[C@H](CCCNC(=N)N)NC(=O)[C@H](CCCNC(=N)N)NC(=O)[C@H](Cc1c[nH]c2ccccc12)NC(=O)[C@H](Cc1c[nH]c2ccccc12)NC(=O)[C@H](Cc1c[nH]cn1)NC(=O)[C@H](Cc1c[nH]c2ccccc12)NC(=O)[C@H](CCCNC(=N)N)NC(=O)[C@@H](N)CCCCN)C(=O)N[C@H](C(=O)N[C@@H](Cc1c[nH]c2ccccc12)C(N)=O)C(C)C", "cell line": "THP-1", "assay": "cell growth or viability, MTT", "IC50 [µM]": 103}
{"Structure (SMILES)": "S=P1(c2ccccc2)CCCCC1", "cell line": "SW-620", "assay": "cell growth or viability, MTT", "setting": "72 h", "IC50 [µM]": "> 100"}
{"Structure (SMILES)": "O=C(NCc1ccc(F)cc1)c1cn(Cc2ccc(C(F)(F)F)cc2)c2ccc(Oc3ccccc3)cc2c1=O", "cell line": "MCF7", "assay": "cell growth or viability, MTT", "setting": "24 h", "IC50 [µM]": 8.32}
